Screening results as filed in PubChem BioAssay.
Only some compounds are listed: those with a hit (about 1.8% of all), similar ones and a draw of the others.
EBNA-1 inh – blocks EBNA-1 binding to DNA; EBNA-1 DNA binding, fluorescence polarization; inhibition, % at 14.8 µM; 300,000 tested, 0.34% active; AID 1950; in the data active = inhibition above about 28%
procasp7 counter – counter-screen: procaspase-7 (human) activation | activation, % at 8.5 µM | P55210 | recombinant procaspase-7, Ac-DEVD-pNA absorbance 405 nm; D23A/D198A/D206A triple mutant, cannot self-cleave; scale: DMSO 0, 5 µM enzyme 100 | 330,000 tested, 0.093% active | AID 463210;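 active = percent activation above the screen-wide mean plus 3 SD, cut at about 25% in these data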
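System: Uncleavable procaspase-7 mutant enzyme; Amount: 2 µM procaspase-7 mutant as dispensed; Schedule: 1 h compound preincubation, 2 h substrate cleavage, 25 °C; Measured by: 405 nm absorbance of p-nitroaniline; Evaluation: percent activation from buffer-corrected 0–120 min absorbance change; Control set: low DMSO alone, high DMSO plus 5 µM PC-7.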
proCasp3 act – activates human procaspase-3; P42574; recombinant procaspase-3 D3A, Ac-DEVD-pNA absorbance 405 nm; 330,000 tested, 0.11% active; activation, % at 8.5 µM;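 active = activation above the mean of all tested compounds plus 3 SD, cut at about 21% in these data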;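 note: 0% = DMSO alone and 100% = DMSO wells spiked with extra 5 µM PC-3 D3A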
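System: Procaspase-3 D3A mutant. Medium: Zinc-free 300 mM NaCl, 50 mM HEPES, 0.01% Triton X-100. Schedule: 1 h preincubation plus 2 h reaction at 25 °C. Measured by: 405 nm absorbance of p-nitroaniline, reads at 0 and 120 min. Read-out: percent activation relative to control range.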
GSTO1 counter – blocks human GSTO1 in RBBP9 counter-screen; inhibition, % at 5.96 µM; recombinant GSTO1, activity-based probe fluorescence polarization; 300,000 tested, 1.1% active;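 active = inhibition above the campaign mean inhibition plus 3 SD, cut at about 35% in these data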;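 note: 0% = GSTO1-1 with DMSO and 100% = wells lacking GSTO1-1 enzyme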
Apaf1 inhib – blocks human Apaf-1 apoptosome activity. reconstituted apoptosome caspase-3 activity, DEVD-Rh110 fluorescence. O14727. 330,000 tested, 0.71% active. inhibition, % at 20 µM. AID 489030; active = inhibition of at least 40% at 20 µM;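 note: plate controls were DMSO wells for no effect and DEVD-CHO caspase inhibitor wells for full effect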
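Material: reconstituted apoptosome with Apaf-1, cytochrome c, caspase-9, procaspase-3, dATP; medium: pH 7.5 Hepes buffer with CHAPS, BSA, DTT; also added: cytochrome c and DEVD-Rh110 substrate; timing: 30 min plus 50 min, RT; signal: Rh110 fluorescence intensity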
ZTA counter – counter-screen for EBNA-1 inhibitors: inhibitors of Epstein-Barr virus ZTA. P03206. ZTA-DNA binding, fluorescence polarization. inhibition, % at 11 µM. 320,000 tested, 0.15% active. AID 2234; in the data active = inhibition above about 33%
EBNA-1 confirm – EBNA-1 (EBV) inhibition, confirmation | shares compounds with EBNA-1 inh | Recombinant EBNA-1 DBD, Cy5-DNA fluorescence polarization | inhibition, % at 14.8 µM | 830 tested, 35% active;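 active = mean inhibition across replicates above a set limit taken from the earlier primary screen, cut at about 28% in these data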;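 note: plate controls were EBNA-1 protein with DMSO for no effect and wells lacking EBNA-1 for full effect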
ZTA DNA inh trip – blocks Epstein-Barr virus ZTA in triplicate, EBNA-1 counter-screen. shares compounds with EBNA-1 inh. Zta-ZRE DNA binding, Cy5 fluorescence polarization. 830 tested, under 10 active. inhibition, % at 11.1 µM;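 active = mean inhibition over triplicates above a set limit taken from the primary EBNA-1 screen, cut at about 37% in these data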;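 note: purified full length Zta protein with Cy5 labeled ZRE DNA probe; 0% = Zta with DMSO and 100% = wells lacking Zta protein; inhibitors lower polarization by freeing the labeled DNA probe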
* = called active by the depositor.

COc1ccc(CCn2c(N)c(S(=O)(=O)c3cccs3)c3nc4ccccc4nc32)cc1OC was read as EBNA-1 inh 1, procasp7 counter -3, proCasp3 act -1, GSTO1 counter 0, Apaf1 inhib 0 and ZTA counter 1.
Screening Cc1ccc(NC(=O)CCCN2C(=O)c3cccc4cccc(c34)C2=O)cc1 returned EBNA-1 inh 55*, procasp7 counter 13, proCasp3 act 3, GSTO1 counter -2, Apaf1 inhib -9, ZTA counter 12, EBNA-1 confirm 9 and ZTA DNA inh trip 8.
Screening CN(C(=O)COC(=O)/C=C/c1ccc(C(F)(F)F)cc1)c1c(N)n(Cc2ccccc2)c(=O)[nH]c1=O returned EBNA-1 inh -1, procasp7 counter 12, proCasp3 act 5, GSTO1 counter -1, Apaf1 inhib 5 and ZTA counter -4.
Screening COc1ccc(-n2c(SCC(=O)NCCCN3CCCC3=O)nnc2C(C)N2CCCCC2)cc1 (configuration not stated) returned EBNA-1 inh 41*, procasp7 counter 2, proCasp3 act -7, GSTO1 counter 9, Apaf1 inhib 1, ZTA counter -3, EBNA-1 confirm 2 and ZTA DNA inh trip 0.
For CCn1c(COc2ccccc2C)nnc1SCC(=O)Nc1cc(C)on1 the results were EBNA-1 inh 50*, procasp7 counter 8, proCasp3 act 1, GSTO1 counter -6, Apaf1 inhib -3, ZTA counter 0, EBNA-1 confirm 3 and ZTA DNA inh trip 13.
Cc1cccc(NC(=O)CSc2ccc(-c3cccs3)nn2)c1C was read as EBNA-1 inh 29*, procasp7 counter 2, proCasp3 act -3, GSTO1 counter -6, Apaf1 inhib -1, ZTA counter 10, EBNA-1 confirm 16 and ZTA DNA inh trip 3.
Screening Cc1cc2cc(CNC(=O)c3ccc(S(=O)(=O)N4CCCC4)cc3)ccc2n1C returned EBNA-1 inh 33*, procasp7 counter 5, proCasp3 act 7, GSTO1 counter 5, Apaf1 inhib 16, ZTA counter 2, EBNA-1 confirm -8 and ZTA DNA inh trip 24.
`O=C(Nc1ccc2oc(-c3ccccc3)nc2c1)c1ccccc1F` gave EBNA-1 inh 35*, procasp7 counter 6, proCasp3 act 2, GSTO1 counter -8, Apaf1 inhib 6, ZTA counter 12, EBNA-1 confirm -3 and ZTA DNA inh trip -2.
`NC(=O)c1c(NC(=O)c2ccco2)sc2c1CCC2` gave EBNA-1 inh 4, procasp7 counter 6, proCasp3 act 0, GSTO1 counter 1, Apaf1 inhib -21 and ZTA counter -1.
Screening Cc1ccc(C(=O)Nc2nc3ccc(S(C)(=O)=O)cc3s2)cc1C returned EBNA-1 inh 144*, procasp7 counter -2, proCasp3 act 8, GSTO1 counter -10, Apaf1 inhib -7, ZTA counter -4, EBNA-1 confirm 97* and ZTA DNA inh trip 16.
Screening O=C(Nc1ccc2c(c1)OCO2)C1CCN(c2ccc(S(=O)(=O)N3CCOCC3)cc2)CC1 returned EBNA-1 inh 29*, procasp7 counter 6, proCasp3 act 10, GSTO1 counter 1, Apaf1 inhib -19, ZTA counter 3, EBNA-1 confirm 11 and ZTA DNA inh trip 8.
`COc1cc(/C=N/NC(=O)c2cc(-c3ccco3)nc3ccccc23)cc(OC)c1O` gave EBNA-1 inh -11, procasp7 counter -7, proCasp3 act -6, GSTO1 counter 21, Apaf1 inhib -9 and ZTA counter 3.
Screening COC(=O)[C@H](Cc1ccccc1)NC(=O)O[C@H]1C(=O)c2ccc(OC)cc2O[C@@H]1c1ccc2c(c1)OCO2 returned EBNA-1 inh 29*, procasp7 counter -14, proCasp3 act -5, GSTO1 counter 11, Apaf1 inhib 12, ZTA counter -24, EBNA-1 confirm 0 and ZTA DNA inh trip 2.
`Cc1cc(NC(=O)CSc2nnc(NC(=O)C3CC(=O)N(c4ccccc4)C3)s2)no1` (configuration not stated) gave EBNA-1 inh 83*, procasp7 counter 1, proCasp3 act -4, GSTO1 counter -1, Apaf1 inhib -19, ZTA counter -23, EBNA-1 confirm 21 and ZTA DNA inh trip 7.
`COc1ccc(OC)c(N(C(=O)c2snc(C(N)=O)c2N)C(C(=O)NCc2ccccc2)c2ccc(O)cc2)c1` (configuration not stated) gave EBNA-1 inh -7, procasp7 counter 4, proCasp3 act 4, GSTO1 counter -9, Apaf1 inhib 13 and ZTA counter 4.
For N#Cc1c(-c2cccs2)cc(C2CC2)nc1SCC(N)=O the results were EBNA-1 inh 36*, procasp7 counter -8, proCasp3 act 4, GSTO1 counter 0, Apaf1 inhib 3, ZTA counter 0, EBNA-1 confirm 31* and ZTA DNA inh trip 3.
Screening O=C(c1ccc(S(=O)(=O)Cc2ccccc2F)c([N+](=O)[O-])c1)N1CCCCCC1 returned EBNA-1 inh 2, procasp7 counter 6, proCasp3 act -6, GSTO1 counter 4, Apaf1 inhib -1 and ZTA counter 2.
Screening COc1cc(/C=C2\C(=O)N(c3ccccc3)N=C2C)ccc1Oc1ccc([N+](=O)[O-])cc1[N+](=O)[O-] returned EBNA-1 inh -4, procasp7 counter 11, proCasp3 act -1, GSTO1 counter 33 and ZTA counter 2.
For Cc1cc(NC(=O)CSc2nnc(NC(=O)C3CC(=O)N(c4ccccc4C)C3)s2)no1 (configuration not stated) the results were EBNA-1 inh 2, procasp7 counter 2, proCasp3 act 5, GSTO1 counter -9, Apaf1 inhib 8 and ZTA counter 13.
Screening CCc1noc(C)c1C(=O)Nc1ccccc1C(C)(C)C returned EBNA-1 inh -17, procasp7 counter -3, proCasp3 act 6, GSTO1 counter -6, Apaf1 inhib 2 and ZTA counter 0.
Cc1cccc(OCC(=O)N/N=C\C=C\c2ccc3c(c2)OCO3)c1C was read as EBNA-1 inh 59*, procasp7 counter 0, proCasp3 act -5, GSTO1 counter 4, Apaf1 inhib 9, ZTA counter -7, EBNA-1 confirm 80* and ZTA DNA inh trip -1.
`Oc1ccccc1N1CCN(CC(O)COC2CCCc3ccccc32)CC1` (configuration not stated) gave EBNA-1 inh 0, procasp7 counter -1, proCasp3 act -2, GSTO1 counter 6, Apaf1 inhib 2 and ZTA counter 13.
For CN(CC(=O)Nc1cccc(F)c1)C(=O)c1cc(-c2ccco2)nc2ccccc12 the results were EBNA-1 inh 5, procasp7 counter -10, proCasp3 act -9, GSTO1 counter 22, Apaf1 inhib 14 and ZTA counter -12.
